# Results taken from ChEMBL document CHEMBL5058577, “EUbOPEN Chemogenomics Library 2 (Multiplex)” (2022).
# System: HEK-293T
# Assay: Multiplex assay against HEK293T
# Type: toxicity, cell-based
# Conditions: human
# Procedure, shortened: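 Hoechst33342, BioTracker Green Microtubule Cytoskeleton Dye, MitoTracker Red and Annexin V Alexa Fluor 680 were added to live cells at seeding, and imaging on a CQ1 microscope at 37°C and 5% CO2 followed compound addition. Gating by CellPathfinder machine learning separated cells into Hoechst high-intensity objects or normal cells, then normal cells into healthy, pyknosed or fragmented nuclei, then pyknosed cells into mitotic or apoptotic. Per cents of healthy-nucleus cells are reported for the tubulin, mitochondrial-mass and membrane-permeability phenotypes.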
# [1] = 12 h, 1 µM, compound concentration 1 uM, replicate 1
# [2] = 12 h, 1 µM, compound concentration 1 uM, replicate 2
# [3] = 12 h, 10 µM, compound concentration 10 uM, replicate 1
# [4] = 12 h, 10 µM, compound concentration 10 uM, replicate 2
# [5] = 24 h, 1 µM, compound concentration 1 uM, replicate 1
# [6] = 24 h, 1 µM, compound concentration 1 uM, replicate 2
# [7] = 24 h, 10 µM, compound concentration 10 uM, replicate 1
# [8] = 24 h, 10 µM, compound concentration 10 uM, replicate 2
# [9] = 48 h, 1 µM, compound concentration 1 uM, replicate 1
# [10] = 48 h, 1 µM, compound concentration 1 uM, replicate 2
# [11] = 48 h, 10 µM, compound concentration 10 uM, replicate 1
# [12] = 48 h, 10 µM, compound concentration 10 uM, replicate 2
structure (smiles),measurement,setting,value
Cl.N=C(N)NC(=O)Cc1c(Cl)cccc1Cl [GUANFACINE HYDROCHLORIDE],Population Apoptotic (%),[1],29%
same,Population Fragmented Nuclei (%),[1],3%
same,Population Healthy Nuclei (%),[1],84%
same,Population Hoechst High Intensity Objects (%),[1],7%
same,Population Membrane Permeable-Phenotype (%),[1],0%
same,Population Mitochondria Different-Phenotype (%),[1],46%
same,Population Mitotic Cells (%),[1],70%
same,Population Normal (%),[1],92%
same,Population Pyknosed Nuclei (%),[1],11%
same,Population Tubulin-Different-Phenotype (%),[1],31%
same,Total Cell Count,[1],384
same,Population Apoptotic (%),[2],47%
same,Population Fragmented Nuclei (%),[2],5%
same,Population Healthy Nuclei (%),[2],76%
same,Population Hoechst High Intensity Objects (%),[2],12%
same,Population Mitochondria Different-Phenotype (%),[2],67%
same,Population Mitotic Cells (%),[2],52%
same,Population Normal (%),[2],87%
same,Population Pyknosed Nuclei (%),[2],17%
same,Total Cell Count,[2],289
same,Population Apoptotic (%),[3],52%
same,Population Fragmented Nuclei (%),[3],12%
same,Population Healthy Nuclei (%),[3],67%
same,Population Hoechst High Intensity Objects (%),[3],7%
same,Population Membrane Permeable-Phenotype (%),[3],0%
same,Population Mitochondria Different-Phenotype (%),[3],61%
same,Population Mitotic Cells (%),[3],47%
same,Population Normal (%),[3],92%
same,Population Pyknosed Nuclei (%),[3],20%
same,Population Tubulin-Different-Phenotype (%),[3],43%
same,Total Cell Count,[3],296
same,Population Apoptotic (%),[4],34%
same,Population Fragmented Nuclei (%),[4],8%
same,Population Healthy Nuclei (%),[4],77%
same,Population Hoechst High Intensity Objects (%),[4],10%
same,Population Mitochondria Different-Phenotype (%),[4],69%
same,Population Mitotic Cells (%),[4],65%
same,Population Normal (%),[4],89%
same,Population Pyknosed Nuclei (%),[4],14%
same,Population Tubulin-Different-Phenotype (%),[4],38%
same,Total Cell Count,[4],365
same,Population Apoptotic (%),[5],36%
same,Population Fragmented Nuclei (%),[5],8%
same,Population Healthy Nuclei (%),[5],80%
same,Population Hoechst High Intensity Objects (%),[5],4%
same,Population Membrane Permeable-Phenotype (%),[5],0%
same,Population Mitochondria Different-Phenotype (%),[5],27%
same,Population Mitotic Cells (%),[5],63%
same,Population Normal (%),[5],95%
same,Population Pyknosed Nuclei (%),[5],11%
same,Population Tubulin-Different-Phenotype (%),[5],21%
same,Total Cell Count,[5],493
same,Population Apoptotic (%),[6],50%
same,Population Fragmented Nuclei (%),[6],4%
same,Population Healthy Nuclei (%),[6],83%
same,Population Hoechst High Intensity Objects (%),[6],10%
same,Population Mitochondria Different-Phenotype (%),[6],42%
same,Population Mitotic Cells (%),[6],50%
same,Population Normal (%),[6],89%
same,Population Tubulin-Different-Phenotype (%),[6],19%
same,Total Cell Count,[6],344
same,Population Apoptotic (%),[7],46%
same,Population Fragmented Nuclei (%),[7],11%
same,Population Healthy Nuclei (%),[7],75%
same,Population Hoechst High Intensity Objects (%),[7],7%
same,Population Membrane Permeable-Phenotype (%),[7],0%
same,Population Mitochondria Different-Phenotype (%),[7],48%
same,Population Mitotic Cells (%),[7],53%
same,Population Normal (%),[7],92%
same,Population Pyknosed Nuclei (%),[7],12%
same,Population Tubulin-Different-Phenotype (%),[7],39%
same,Total Cell Count,[7],343
same,Population Apoptotic (%),[8],36%
same,Population Fragmented Nuclei (%),[8],6%
same,Population Healthy Nuclei (%),[8],83%
same,Population Hoechst High Intensity Objects (%),[8],9%
same,Population Mitochondria Different-Phenotype (%),[8],50%
same,Population Mitotic Cells (%),[8],63%
same,Population Normal (%),[8],90%
same,Population Pyknosed Nuclei (%),[8],10%
same,Population Tubulin-Different-Phenotype (%),[8],27%
same,Total Cell Count,[8],454
same,Population Apoptotic (%),[9],15%
same,Population Fragmented Nuclei (%),[9],15%
same,Population Healthy Nuclei (%),[9],78%
same,Population Hoechst High Intensity Objects (%),[9],2%
same,Population Membrane Permeable-Phenotype (%),[9],1%
same,Population Mitochondria Different-Phenotype (%),[9],22%
same,Population Mitotic Cells (%),[9],84%
same,Population Normal (%),[9],97%
same,Population Pyknosed Nuclei (%),[9],6%
same,Population Tubulin-Different-Phenotype (%),[9],21%
same,Total Cell Count,[9],680
same,Population Apoptotic (%),[10],34%
same,Population Fragmented Nuclei (%),[10],10%
same,Population Healthy Nuclei (%),[10],79%
same,Population Hoechst High Intensity Objects (%),[10],7%
same,Population Membrane Permeable-Phenotype (%),[10],0%
same,Population Mitochondria Different-Phenotype (%),[10],32%
same,Population Mitotic Cells (%),[10],65%
same,Population Normal (%),[10],92%
same,Population Pyknosed Nuclei (%),[10],9%
same,Population Tubulin-Different-Phenotype (%),[10],14%
same,Total Cell Count,[10],560
same,Population Apoptotic (%),[11],47%
same,Population Fragmented Nuclei (%),[11],17%
same,Population Healthy Nuclei (%),[11],73%
same,Population Hoechst High Intensity Objects (%),[11],6%
same,Population Membrane Permeable-Phenotype (%),[11],0%
same,Population Mitochondria Different-Phenotype (%),[11],31%
same,Population Mitotic Cells (%),[11],52%
same,Population Normal (%),[11],93%
same,Population Pyknosed Nuclei (%),[11],9%
same,Population Tubulin-Different-Phenotype (%),[11],14%
same,Total Cell Count,[11],421
same,Population Apoptotic (%),[12],50%
same,Population Fragmented Nuclei (%),[12],12%
same,Population Healthy Nuclei (%),[12],80%
same,Population Hoechst High Intensity Objects (%),[12],10%
same,Population Mitochondria Different-Phenotype (%),[12],33%
same,Population Mitotic Cells (%),[12],50%
same,Population Normal (%),[12],89%
same,Population Pyknosed Nuclei (%),[12],6%
same,Population Tubulin-Different-Phenotype (%),[12],20%
same,Total Cell Count,[12],612
